Data as given in ChEMBL document CHEMBL1157540, “2-Arylthiomorpholine derivatives as potent and selective monoamine oxidase B inhibitors” (Bioorg Med Chem, 2010).

What was measured:
[1] = biological target: T1, Amine oxidase [flavin-containing] A (Rattus norvegicus, UniProt P21396); assay: Inhibition of MAOA in rat brain mitochondrial suspension; format: tissue-based
T1 sequence (P21396 whole entry): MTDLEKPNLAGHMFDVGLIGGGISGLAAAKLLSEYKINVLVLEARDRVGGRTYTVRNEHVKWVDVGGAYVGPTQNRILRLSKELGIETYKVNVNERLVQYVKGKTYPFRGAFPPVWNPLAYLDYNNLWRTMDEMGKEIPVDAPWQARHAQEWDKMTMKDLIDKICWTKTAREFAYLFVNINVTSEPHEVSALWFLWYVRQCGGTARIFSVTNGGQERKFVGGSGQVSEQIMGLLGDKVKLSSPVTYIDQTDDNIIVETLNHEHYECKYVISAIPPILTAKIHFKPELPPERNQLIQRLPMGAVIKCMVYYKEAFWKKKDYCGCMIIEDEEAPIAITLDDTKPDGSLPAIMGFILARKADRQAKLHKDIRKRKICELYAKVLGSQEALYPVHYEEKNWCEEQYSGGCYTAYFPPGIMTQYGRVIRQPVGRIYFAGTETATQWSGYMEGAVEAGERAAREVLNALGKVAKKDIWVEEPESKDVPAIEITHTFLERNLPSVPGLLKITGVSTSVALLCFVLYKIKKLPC
Method in brief: (§1)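 Rat brain mitochondria; MAO-A substrate 5-HT, MAO-B substrate DMAPEA; metabolites measured by HPLC with electrochemical detection. Percent inhibition relative to enzyme treated alike without inhibitor; IC50 from inhibition vs –log concentration (mean ± SD, at least two independent experiments, each in triplicate). Ki by Cheng–Prusoff with Km 100 μM (5-HT, MAO-A) and 5 μM (DMAPEA, MAO-B).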

[2] = biological target: T2, Amine oxidase [flavin-containing] B (Rattus norvegicus, UniProt P19643); assay: Inhibition of MAOB in rat brain mitochondrial suspension; format: tissue-based; method in brief: as §1
T2 sequence (P19643 whole entry): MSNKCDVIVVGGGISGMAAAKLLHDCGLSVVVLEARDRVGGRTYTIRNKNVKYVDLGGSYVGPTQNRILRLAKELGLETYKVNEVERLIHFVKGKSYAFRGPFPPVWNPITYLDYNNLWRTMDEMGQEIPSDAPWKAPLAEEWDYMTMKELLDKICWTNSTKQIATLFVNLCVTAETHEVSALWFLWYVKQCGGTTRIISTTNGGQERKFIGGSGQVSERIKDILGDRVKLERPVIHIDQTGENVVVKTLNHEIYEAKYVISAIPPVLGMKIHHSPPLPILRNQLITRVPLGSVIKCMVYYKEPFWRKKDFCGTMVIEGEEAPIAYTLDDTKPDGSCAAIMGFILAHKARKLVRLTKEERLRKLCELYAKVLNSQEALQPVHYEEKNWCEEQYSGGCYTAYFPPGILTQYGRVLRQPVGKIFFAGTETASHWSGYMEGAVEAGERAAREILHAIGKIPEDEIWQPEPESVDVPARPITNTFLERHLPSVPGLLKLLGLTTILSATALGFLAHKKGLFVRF

[3] = biological target: T3, Amine oxidase [flavin-containing] B (Homo sapiens, UniProt P27338); assay: Inhibition of human recombinant MAOB by spectrophotometrically
T3 sequence (P27338 whole entry): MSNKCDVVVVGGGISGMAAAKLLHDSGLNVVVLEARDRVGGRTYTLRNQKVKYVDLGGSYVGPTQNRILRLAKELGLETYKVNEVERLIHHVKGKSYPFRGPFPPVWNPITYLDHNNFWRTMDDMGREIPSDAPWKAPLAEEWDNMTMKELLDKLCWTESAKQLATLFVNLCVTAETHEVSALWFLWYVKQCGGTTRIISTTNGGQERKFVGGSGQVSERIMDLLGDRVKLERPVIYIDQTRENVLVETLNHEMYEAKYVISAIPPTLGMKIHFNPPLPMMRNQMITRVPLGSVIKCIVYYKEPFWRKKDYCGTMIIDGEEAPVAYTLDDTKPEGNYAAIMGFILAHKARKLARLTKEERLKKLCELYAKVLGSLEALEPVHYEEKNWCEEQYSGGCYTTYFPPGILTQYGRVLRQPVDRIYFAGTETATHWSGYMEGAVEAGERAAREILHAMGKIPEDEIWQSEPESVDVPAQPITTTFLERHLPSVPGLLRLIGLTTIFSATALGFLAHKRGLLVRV
Method in brief: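 Purified human recombinant MAO-B; benzylamine substrate in 50 mM Hepes pH 7.5 with 0.5% (w/v) reduced Triton X-100 at 25 °C. Benzaldehyde formation monitored at 250 nm. Ki from full kinetic determinations (initial velocities at varied inhibitor levels; Lineweaver–Burk analysis).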

[4] = biological target: T4, Amine oxidase [flavin-containing] A (Homo sapiens, UniProt P21397); assay: Inhibition of human recombinant MAOA by spectrophotometrically
T4 sequence (P21397 whole entry): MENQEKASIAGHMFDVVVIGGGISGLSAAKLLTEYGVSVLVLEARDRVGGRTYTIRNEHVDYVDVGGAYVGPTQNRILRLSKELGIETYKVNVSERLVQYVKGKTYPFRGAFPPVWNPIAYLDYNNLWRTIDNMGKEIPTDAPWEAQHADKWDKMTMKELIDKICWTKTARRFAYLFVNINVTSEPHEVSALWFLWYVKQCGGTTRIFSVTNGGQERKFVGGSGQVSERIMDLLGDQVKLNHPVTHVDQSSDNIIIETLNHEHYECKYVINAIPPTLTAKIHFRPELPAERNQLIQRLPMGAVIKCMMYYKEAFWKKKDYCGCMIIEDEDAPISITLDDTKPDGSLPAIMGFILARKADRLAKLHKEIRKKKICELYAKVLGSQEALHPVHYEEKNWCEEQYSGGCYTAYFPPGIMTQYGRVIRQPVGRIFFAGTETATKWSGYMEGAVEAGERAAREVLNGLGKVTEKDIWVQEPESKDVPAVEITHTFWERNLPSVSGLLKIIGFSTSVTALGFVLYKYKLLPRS
Method in brief: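 Purified human recombinant MAO-A; initial oxidation rates read spectrophotometrically at 30 °C in 50 mM potassium phosphate pH 7.4 with 0.05% Triton X-100. Kynuramine 0.1–0.9 mM at six inhibitor concentrations spanning 10-fold; product followed at 314 nm. Ki taken directly from full kinetic analysis; errors from a single kinetic analysis.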

[5] = species: Rattus norvegicus; assay: Selectivity ratio of Ki for rat MAOA to Ki for rat MAOB
Method in brief: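 Ki(rMAO-A)/Ki(rMAO-B), each from rat brain mitochondrial IC50 by Cheng–Prusoff (5-HT for MAO-A, Km 100 μM; DMAPEA for MAO-B, Km 5 μM; HPLC-electrochemical detection).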

[6] = species: Homo sapiens; assay: Selectivity ratio of Ki for human MAOA to Ki for human MAOB

## c1ccc(C2CNCCS2)cc1 (racemic)
[1]
  Ki: 10.6 µM
[2]
  Ki: 2.23 µM
[3]
  Ki: > 100 µM
[4]
  Ki: > 100 µM
[5]
  Ratio Ki: 5

## CCOc1ccc(C2CNC(=O)CS2)cc1 (racemic)
[1]
  Ki: 12.3 µM
[2]
  Ki: 3.4 µM
[3]
  Ki: 16.9 µM
[4]
  Ki: 60 µM
[5]
  Ratio Ki: 3.6
[6]
  Ratio Ki: 3.5

## c1ccc(COc2ccc(C3CNCCS3)cc2)cc1 (racemic)
[1]
  Ki: 19 µM
[2]
  Ki: 0.13 µM
[3]
  Ki: 0.038 µM
[4]
  Ki: > 100 µM
[5]
  Ratio Ki: 146
[6]
  Ratio Ki: > 2600

## CCCOc1ccc(C2CNCCS2)cc1 (racemic)
[1]
  Ki: 3.69 µM
[2]
  Ki: 0.98 µM
[3]
  Ki: 0.13 µM
[4]
  Ki: 6.62 µM
[5]
  Ratio Ki: 4
[6]
  Ratio Ki: 51

## CCCCOc1ccc(C2CNCCS2)cc1 (racemic)
[1]
  Ki: 14.1 µM
[2]
  Ki: 0.27 µM
[3]
  Ki: 0.068 µM
[4]
  Ki: 2.5 µM
[5]
  Ratio Ki: 52
[6]
  Ratio Ki: 37

## COc1ccc(C2CNCCS2)cc1 (racemic)
[1]
  Ki: 6.39 µM
[2]
  Ki: 3.85 µM
[3]
  Ki: > 100 µM
[4]
  Ki: 16.2 µM
[5]
  Ratio Ki: 1.7

## CCOc1ccc(C2CNCCS2)cc1 (racemic)
[1]
  Ki: 2.17 µM
[2]
  Ki: 2.17 µM
[3]
  Ki: 2.1 µM
[4]
  Ki: 9.6 µM
[5]
  Ratio Ki: 1
[6]
  Ratio Ki: 5

## C[C@H](N)Cc1ccccc1 [DEXTROAMPHETAMINE]
[1]
  Ki: 12.2 µM
[2]
  Ki: > 100 µM
[3]
  Ki: 280 µM
[4]
  Ki: 14.4 µM
[5]
  Ratio Ki: > 0.12
[6]
  Ratio Ki: 0.05

## CCCCOc1ccc(C2CNC(=O)CS2)cc1 (racemic)
[1]
  Ki: 50.9 µM
[2]
  Ki: 0.16 µM
[3]
  Ki: 0.46 µM
[4]
  Ki: 10 µM
[5]
  Ratio Ki: 318
[6]
  Ratio Ki: 22

## COc1ccc(C2CNC(=O)CS2)cc1 (racemic)
[1]
  Ki: 9.28 µM
[2]
  Ki: 13.6 µM
[3]
  Ki: > 100 µM
[4]
  Ki: > 100 µM
[5]
  Ratio Ki: 0.68

## O=C1CSC(c2ccccc2)CN1 (racemic)
[1]
  Ki: 9.19 µM
[2]
  Ki: 9.58 µM
[3]
  Ki: > 100 µM
[4]
  Ki: > 100 µM
[5]
  Ratio Ki: 1

## O=C1CSC(c2ccc(OCc3ccccc3)cc2)CN1 (racemic)
[1]
  Ki: 27.5 µM
[2]
  Ki: 0.074 µM
[3]
  Ki: 0.048 µM
[4]
  Ki: > 100 µM
[5]
  Ratio Ki: 373
[6]
  Ratio Ki: > 2000

## CCCOc1ccc(C2CNC(=O)CS2)cc1 (racemic)
[1]
  Ki: 8.68 µM
[2]
  Ki: 1.49 µM
[3]
  Ki: 2.4 µM
[4]
  Ki: 40 µM
[5]
  Ratio Ki: 6
[6]
  Ratio Ki: 16.7
